Our source for the yeast fitness values is the RNAGym collection of RNA variant scans (doi:10.1126/science.aae0568).

Fewer inactive variants are shown than the library holds.

The chains are these.
B1: tRNA (parent)
chain: GUUCCGUUGGCGUAAUGGUAACGCGUCUCCCUCCUAAGGAGAAGACUGCGGGUUCGAGUCCCGUACGGAACG

In this series the parent is B1. In words: yeast fitness relative to wild type (ratio to wild type); higher = fitter; tRNA-Arg(CCU), competitive growth, 37 C, YPD. The essentials: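 Changes in genotype frequencies gave Darwinian fitness relative to wild type. Frequencies were read by 100-nucleotide paired-end sequencing of gene amplicons before and after pooled Saccharomyces cerevisiae strains, carrying tRNA-Arg(CCU) gene variants at the native locus, were competed in YPD at 37°C for 24 hours in six replicates. A genotype was kept only with ≥ 100 starting reads, and estimates < 0.5 were set to 0.5.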
Regarding GUUCCGUUGGCGUAAUGGUAACGCGUCUCGCUCCUAAGGAGAAGACUGCGGGUUCGAGUCCUGUACGGAACG, the yeast fitness was determined as 0.643.
The value for GUUCCGUUGGCGUAAUGGUAACGCGUCUCGCUCCUAAGCAGAAAACUGCGGGUUCGAGUCCCGUACGGAACG was not above 0.5; that for GUUCCGUUGGCGUAAUGGUAACGCGUCUCGCUCCUAAGGAGAAGACUGCGGGUUCGAGUCCCGUACGGUACG was 0.669; that for GUUCCGUUGGCGUAAUGGUAACGCGUCUCGCUCCUAAGGAGAAGUCUGCGGGUUCGAGUGCUGUAGGGAACG was not above 0.5.
With GUUCCGUUGGCGUAAUGGUAACGCGUCUCGCUCCUAAGGAGAAGACUGAGGGUGCGAGUCCCGUGCGGAACG, the yeast fitness is not above 0.5.
The figure for GUUCCGUUGGCGUAAUGGUAACGCGUCUCGCUCCUAAGGAAAAGACUGCGGGUUCGAGUCCCGUAUGGAACG is not above 0.5; for GUUCCGUUGGCGUAAUGGUAACGCGUCUCGGUCCUAAGGAGAGGACUGCGGGUUCGGGUCCCGUACGGAACG it is not above 0.5; for GUUCCGUUGGCGUAAUGGUAACGCGUCUCGCUCCUAAGGAAAAGACUGCGGGUUCGAGUCCCGUACGGAACG it is 0.568.
The figure for GUUCCGUUGGCGUAAUGGUAACGCGUCUCGUUCCUAAGGAGAAGAUUGCGGGUUCGAGUCCCGUACGGAACG is 0.609.
The value for GUUCCGUUGGCGUAAUGGUAACGCGUCUCGCUCGUAGGGAGAAGGCUGCGGGUUCGAGUCCCGUACGGAACG was not above 0.5.
With GUUCCGUUGGCGUAAUGGUAACGCGUCUCGCUCCUAAGGAGAAGAGUGCGGGUUCGAGUCUCGUACGGAACG, the yeast fitness was not above 0.5.
The value for GUUCCGUUGGCGUAAUGGUAACGCGUCUCGCUGCUAAGGAGAAGACUGCGGGUUCGAGUCCCGUACGGAACG was not above 0.5.
The figure for GUUCCGUUGGCGUAAUGGUAACGCGUCUCGCUACUAAGGAGAAGACUGCGGGUUCGAGUCCCGUACGGAACG is 0.563; for GUUCCGUUGGCGUAAUGGUAACGCGUCUCGCUCCUAAGGAGAAGAGUGCGGGCUCGGGUCCCGUACGGUACG it is not above 0.5; for GUUCCGUUGGCGUAAUGGUAACGCGUCUCGCUCCUAAGGAGAAGACUGAGGGUUCAAGUGCCGUACGCAACG it is 0.541.
The figure for GUUCCGUUGGCGUAAUGGUAACGCGUCUCGUUCCUAAGGAGAAGACUGCGGGUUCGGGACCCGUACGGAACG is not above 0.5; for GUUCCGUUGGCGUAAUGGUAACGCGUCUCGCUCCUAAGGAGAAGAUUGCGGGUUCGAGUCCCGUACGGAACG it is 0.648; for GUUCCGUUGGCGUAAUGGUAACGCGUCUCGCUCCUAAGGAGAAGAAUGCGGGUUCGAGUCCCGUACGGAACG it is 0.587.
Turning to GUUCCGUUGGCGUAAUGGUAACGCGUCUCGCUCCUAAGGAGAAGACUGCGGGUUCGAGUCGCGUACGGAACG, the yeast fitness was determined as 0.697.
The figure for GUUCCGUUGGCGUAAUGGUAACGCGUCUCGCUCCUAAGGAGAAGACUGCGGGUUCGAGUCUCGUACGGAACG is 0.57.
The figure for GUUCCGUUGGCGUAAUGGUAACGCGUCUCGCUCCUAAGGAGAAGACUGCGGGUUCGAGUCACGUACGGAACG is not above 0.5; for GUUCCGUUGGCGUAAUGGUAACGCGUCUCGCUCCUAAGGAGAAGACUGCGGGUUCGAGUCCCGUAAGGAACG it is not above 0.5; for GUUCCGUUGGCGUAAUGGUAACGCGUCUCGCUCCUAAGGAGAAGACUGCGGGUUCGAGUCCCGUAGGGAACG it is 0.574.
The figure for GUUCCGUUGGCGUAAUGGUAACGCGUCUCGCUCCUAAGGAGAAGACUGCGGGUUCGAGUCCCGUAUGGAACG is 0.606; for GUUCCGUUGGCGUAAUGGUAACGCGUCUCGCUCGUAGGGAGAAGACUGCGGGUUCGAGUCCCGUACGGAACG it is 0.811; for GUUCCGUUGGCGUAAUGGUAACGCGUCUCGUUCCUAAGGAGAAGACUGCGGGUUCGAGACCCGUACGGAACG it is 0.563.
As to GUUCCGUUGGCGUAAUGGUAACGCGUCUCGCUCAUAAGGAGAAGACUGCGGGUUCGUGUCGCGUACGGAACG, the yeast fitness was not above 0.5.
GUUCCGUUGGCGUAAUGGUAACGCGUCUCGCUCCUAAGGAAAAGCCUGCGGGUUCGAGUCCCGUACGGAACG: the yeast fitness was not above 0.5.
The figure for GUUCCGUUGGCGUAAUGGUAACGCGUCUCGCUCCUAAGGAGAAGACUGAGGGUUCGAGUCCCGUACGAAACG is not above 0.5.
The figure for GUUCCGUUGGCGUAAUGGUAACGCGUCUCGCUCGUAAGGCGAAGACUGCGGGUUCGAGUCCCGUAAGGCACG is 0.527.
The value for GUUCCGUUGGCGUAAUGGUAACGCGUCUCGCUUCUAAGGAGAAGACUGCGGGUUCCAGUCCCGUACGGAACG was not above 0.5; that for GUUCCGUUGGCGUAAUGGUAACGCGUCUCGCUCAUAAGGAGAAGACUGGAGGUUCGAGCCCCGUACGGAACG was not above 0.5; that for GUUCCGUUGGCGUAAUGGUAACGCGUCUCGCUCCUAAGGAGAAGACUGUGGGUUCGAGUCCCGUACGGAACG was 0.643.
For GUUCCGUUGGCGUAAUGGUAACGCGUCUCGCUCCUAAGGAGAAGACUGAGGGUUCGAGUCCCGUACGGAACG, the yeast fitness was not above 0.5.
The value for GUUCCGUUGGCGUAAUGGUAACGCGUCUCGCUCCUAAGGAGAAGACUGCGGGUUCGAGUUCGGUAAGGAACG was 0.695; that for GUUCCGUUGGCGUAAUGGUAACGCGUCUCGCUUCUAAGGAGAAGACUGCGGGUUCGACUCCCGUACGGAACG was 0.574; that for GUUCCGUUGGCGUAAUGGUAACGCGUCUCGCUUCUAAGGAGAAGACUGCGGGUUCGAAUCCCGUACGGAACG was not above 0.5.
The value for GUUCCGUUGGCGUAAUGGUAACGCGUCUCGCUCCUAAGGAGAAGACUGUGGGUUCGAGUCCCGUACCGAACG was not above 0.5; that for GUUCCGUUGGCGUAAUGGUAACGCGUCUCGGAUCUAAGGAGAAGACUGCGGGUUCGAGUCCCGUUCGGAACG was not above 0.5.
With GUUCCGUUGGCGUAAUGGUAACGCGUCUCGCUCCUAACGAGAAGACUGCGGGUUCAAGUCCCGUGCGGAACG, the yeast fitness was found to be 0.624.
Take GUUCCGUUGGCGUAAUGGUAACGCGUCUCGCUCUUAAGGAGAAGACUGGGGGUUCGAGUCCCGUACGGAACG: the yeast fitness came out at 0.615.
The value for GUUCCGUUGGCGUAAUGGUAACGCGUCUCGCUCCUAAGGAGAAGGCCGCGGGUUCGAGUCCCGUACGGAACG was not above 0.5; that for GUUCCGUUGGCGUAAUGGUAACGCGUCUCGGUGCUACGGAGAAGACUGCGGGUUCGAGUCCCGUACCGAACG was not above 0.5.
The figure for GUUCCGUUGGCGUAAUGGUAACGCGUCUCGCUCUUAAGGAGAAGACUGCGGGUUCGGGUUCCGUACGCAACG is not above 0.5; for GUUCCGUUGGCGUAAUGGUAACGCGUCUCGCUCGUAAGGAGAAGACUGCGGGUUCGAGUCCCGUAUGGAACG it is not above 0.5.
Turning to GUUCCGUUGGCGUAAUGGUAACGCGUCUCGCUGCUAAGGAGAAGACUGCGGGUUCGAGUGCCGUACGGAUCG, the yeast fitness is not above 0.5.
The value for GUUCCGUUGGCGUAAUGGUAACGCGUCUCGCUGCUAAGGAGAAGACUGCGGGUUCGAGUGCCGUACGGAGCG was 0.544; that for GUUCCGUUGGCGUAAUGGUAACGCGUCUCGGUCCUAAGGAGAAGACUGCGGGUUCGAGUCCCGUUGGGAACG was not above 0.5.
The value for GUUCCGUUGGCGUAAUGGUAACGCGUCUCGCUCUUAAGGAGAAGACUGGGGGUUUGAGUCCCGUACGGAACG was not above 0.5.
The value for GUUCCGUUGGCGUAAUGGUAACGCGUCUCGCUCCUAAGAAGAAGACUGCGGGUUCGAUUCCAGUACGGAACG was not above 0.5; that for GUUCCGUUGGCGUAAUGGUAACGCGUCUCGCUCAUAAGGAGAAGACUGGAGGUUCGAGUCCCGAACGCAACG was not above 0.5.
GUUCCGUUGGCGUAAUGGUAACGCGUCUCGCUGCUAAGGAGAAGACUGGGGGUUCGAGUCGCGUACGGAACG: the yeast fitness was 0.538.
The figure for GUUCCGUUGGCGUAAUGGUAACGCGUCUCGCUCAUAAGGAGAAGACUGCGGCUUCGAGUCCCGUACGGAACG is not above 0.5.
GUUCCGUUGGCGUAAUGGUAACGCGUCUCGCUCCUAACGAGAAGACUGCGGGUUCAAGUCCCGUACGGAACG: the yeast fitness came out at 0.959.
The figure for GUUCCGUUGGCGUAAUGGUAACGCGUCUCGCUCCUAAGGAGAAGAGUGCGGGUUCGAGUCCCGUACGGUACG is 0.586; for GUUCCGUUGGCGUAAUGGUAACGCGUCUCGAUCCUAAGGAGAAGACGGCGGGUUCGACUCCCGUACGGAACG it is not above 0.5.
The value for GUUCCGUUGGCGUAAUGGUAACGCGUCUCGCUCCUAAGGAGAAGACUGCGGGUUGGCGCCCCGUACGGAACG was not above 0.5; that for GUUCCGUUGGCGUAAUGGUAACGCGUCUCGGUGCUACGGAGAAGACUGCGGGUUCGAGUCCCGUACGGAACG was not above 0.5.
Take GUUCCGUUGGCGUAAUGGUAACGCGUCUCGCUUCUAAGGAGAAGACUGCGGGUUCGACUCCCGAAUGGAACG: the yeast fitness was not above 0.5.
In the case of GUUCCGUUGGCGUAAUGGUAACGCGUCUCGCUUCUAAGGAGAAGACUGCGGGUUCGAGUCCCGUAUGGAACG, the yeast fitness was not above 0.5.
The figure for GUUCCGUUGGCGUAAUGGUAACGCGUCUCGAUCCUAAGGAGAAGACUGCGGGUUCGAGUCCCGUACGGAACG is 0.62; for GUUCCGUUGGCGUAAUGGUAACGCGUCUCGGUCCUAAGGAGAAGACUGCGGGUUCGAGUCCCGUACGGAACG it is 0.687.
The figure for GUUCCGUUGGCGUAAUGGUAACGCGUCUCGCUCGUAAGGAGAAGACUGCGGGUUCGUGUCCCGUACGGAACG is not above 0.5.
In the case of GUUCCGUUGGCGUAAUGGUAACGCGUCUCGCUCCUAAGGAAAAGCCUGCGGGUUCGAGUCCCGAACGGAACG, the yeast fitness was 0.579.
The figure for GUUCCGUUGGCGUAAUGGUAACGCGUCUCGGAUCUAAGGAGAAGACUGCGGGUUCGAGUCCCGUACGGAACG is 0.554; for GUUCCGUUGGCGUAAUGGUAACGCGUCUCGCUCCUAAGGAGAAGACUGCGGGUUCGAGUCCCGUCCGGAACG it is 0.68; for GUUCCGUUGGCGUAAUGGUAACGCGUCUCGCUCCUAAGGAGAAGACUGCGGGUUCGAGUCCCGUUCGGAACG it is 0.589.
The figure for GUUCCGUUGGCGUAAUGGUAACGCGUCUCGCUCCUAAGGAGAAGACUGCGGGUUAGAGUCCCGUUCGGAACG is 0.552; for GUUCCGUUGGCGUAAUGGUAACGCGUCUCGCUCCUAAGGAGAAGACUGAGGGCUCGAGUCCCGUAGGGAACG it is 0.513; for GUUCCGUUGGCGUAAUGGUAACGCGUCUCGCUCCUAAGGAGAAGACUGUGGGUUCGAGUCCCGAACGGAACG it is 0.702.
With GUUCCGUUGGCGUAAUGGUAACGCGUCUCGCUACUAAGGAGAAGACUGCGGGUUCCAGUCCCGUGCGGAACG, the yeast fitness is not above 0.5.
The figure for GUUCCGUUGGCGUAAUGGUAACGCGUCUCGUCCCUAAGGAGAAGACUGCGGGUUCGAGUCCCGUACGGAACG is not above 0.5; for GUUCCGUUGGCGUAAUGGUAACGCGUCUCGCUCCUAAGGAGAAGACUGCGGGUUCGAGUCCCGUACGGACCG it is 0.719; for GUUCCGUUGGCGUAAUGGUAACGCGUCUCGCUCCUAAGGAGAAGACUGCGGGUUCGAGUCCCGUACGGAGCG it is 0.722.
As for GUUCCGUUGGCGUAAUGGUAACGCGUCUCGCUCCUAAGGAGAAGAUUGGGGGUUCGAGUCCCGAACGGAACG, the yeast fitness was not above 0.5.
